Data from publication PMC11865470 (Communications Biology, 2025).
Entries after “also recorded” stand apart in the source; their conditions may differ.

How the values were obtained:
Format in all cases: cell-based
CaV1.2 = CaV1.2 (Mus musculus, UniProt Q01815); assay: whole-cell patch-clamp, off-target channel, 10 μM compound; details: for sensitivity of channel to compound: vs 0.1% DMSO
Procedure, shortened: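 CaV channels in transfected HEK293T cells, whole-cell. Pipette (mM): 120 CsMeSO3, 2 Mg-ATP, 11 EGTA, 10 HEPES, pH 7.4. Bath (mM): 138 NaCl, 5.6 KCl, 2.6 CaCl2, 20 TEA-Cl, 5 glucose, 5 HEPES, pH 7.4. 0.1% DMSO bath applied before 10 μM test compound. Inhibition ratios compared by unpaired t-test, n = 5.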

mouse Otop3 (mOtop3) = molecular target: T1, mouse Otop3 (mOtop3) (Mus musculus, UniProt Q80UF9); assay: whole-cell patch-clamp, pH 5.5-evoked currents; details: 10 μM
T1 sequence (Q80UF9 1-577): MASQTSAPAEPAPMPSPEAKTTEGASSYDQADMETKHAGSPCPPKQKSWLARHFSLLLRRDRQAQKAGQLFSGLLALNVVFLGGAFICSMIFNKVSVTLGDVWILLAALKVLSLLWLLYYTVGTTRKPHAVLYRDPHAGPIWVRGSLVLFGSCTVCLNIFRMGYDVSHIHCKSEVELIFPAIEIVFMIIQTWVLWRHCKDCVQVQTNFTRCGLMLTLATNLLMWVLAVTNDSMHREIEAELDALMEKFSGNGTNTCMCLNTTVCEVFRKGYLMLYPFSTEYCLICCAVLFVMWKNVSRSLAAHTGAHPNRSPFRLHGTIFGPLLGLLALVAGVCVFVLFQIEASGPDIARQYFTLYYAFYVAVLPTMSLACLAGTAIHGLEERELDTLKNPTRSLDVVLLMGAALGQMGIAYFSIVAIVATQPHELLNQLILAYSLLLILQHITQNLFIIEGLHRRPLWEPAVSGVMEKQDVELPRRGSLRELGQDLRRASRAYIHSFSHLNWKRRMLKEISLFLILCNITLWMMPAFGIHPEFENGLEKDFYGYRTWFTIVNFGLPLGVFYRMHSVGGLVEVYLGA
Procedure, shortened: (§1)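 Channel plasmid (2.5 μg) was co-transfected with EGFP plasmid (0.5 μg) using Lipofectamine 2000 into PAC-knockout HEK293T cells. Whole-cell recording 16–24 h after seeding, with Cs-aspartate pipette solution (pH 7.3). Currents evoked by pH 5.5 bath (160 mM NMDG-Cl, 2 mM CaCl2, 10 mM MES); test compound 10 μM.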

[1] = molecular target: T2, mOtop1 channels co-expressed in HEK293 cells (Mus musculus, UniProt Q80VM9); assay: live cell intracellular pH imaging; details: 10 μM; for effect on intracellular pH changes mediated by mOtop1, acidification: extracellular pH 6.0/5.0; for effect on intracellular pH changes mediated by mOtop1, alkalinization: extracellular pH 8.5
T2 sequence (Q80VM9 1-600): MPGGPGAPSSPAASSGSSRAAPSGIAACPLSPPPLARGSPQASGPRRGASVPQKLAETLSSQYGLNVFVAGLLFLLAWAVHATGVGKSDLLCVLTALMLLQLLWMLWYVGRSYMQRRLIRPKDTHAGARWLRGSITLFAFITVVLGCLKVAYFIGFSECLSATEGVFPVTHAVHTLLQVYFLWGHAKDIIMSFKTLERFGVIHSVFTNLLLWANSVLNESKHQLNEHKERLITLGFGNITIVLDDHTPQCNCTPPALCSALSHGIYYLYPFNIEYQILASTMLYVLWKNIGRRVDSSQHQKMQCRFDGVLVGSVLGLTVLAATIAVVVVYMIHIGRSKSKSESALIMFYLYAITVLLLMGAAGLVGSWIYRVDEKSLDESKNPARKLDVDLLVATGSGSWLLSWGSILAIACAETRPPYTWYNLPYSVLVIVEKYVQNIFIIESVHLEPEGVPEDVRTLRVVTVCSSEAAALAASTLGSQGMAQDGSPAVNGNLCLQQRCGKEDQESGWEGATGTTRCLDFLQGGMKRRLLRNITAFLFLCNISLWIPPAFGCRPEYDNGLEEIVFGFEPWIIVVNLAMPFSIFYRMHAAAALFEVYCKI
Procedure, shortened: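 HEK293 cells were electroporated (180 V, 25 ms) with pHmScarlet-mTurquise2, with or without mOtop1, and imaged 24 h later. Cells sat in pH 7.4 solution (mM: 140 KCl, 10 NaCl, 1 MgCl2, 20 HEPES), then were shifted to pH 8.5 (Tris), 6.0 (MES) or 5.0 (HomoPIPES). Test compound was 10 μM in the stimulus solution, with acetic acid pH 5.0 as positive control. FpHmScarlet/FmTurquise2 ratio read every 2 s.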

[2] = molecular target: T3, Otop1 channels from human origin (hOtop1) (Homo sapiens, UniProt Q7RTM1); assay: whole-cell patch-clamp, pH 5.5-evoked currents; details: 10 μM
T3 sequence (Q7RTM1 1-612): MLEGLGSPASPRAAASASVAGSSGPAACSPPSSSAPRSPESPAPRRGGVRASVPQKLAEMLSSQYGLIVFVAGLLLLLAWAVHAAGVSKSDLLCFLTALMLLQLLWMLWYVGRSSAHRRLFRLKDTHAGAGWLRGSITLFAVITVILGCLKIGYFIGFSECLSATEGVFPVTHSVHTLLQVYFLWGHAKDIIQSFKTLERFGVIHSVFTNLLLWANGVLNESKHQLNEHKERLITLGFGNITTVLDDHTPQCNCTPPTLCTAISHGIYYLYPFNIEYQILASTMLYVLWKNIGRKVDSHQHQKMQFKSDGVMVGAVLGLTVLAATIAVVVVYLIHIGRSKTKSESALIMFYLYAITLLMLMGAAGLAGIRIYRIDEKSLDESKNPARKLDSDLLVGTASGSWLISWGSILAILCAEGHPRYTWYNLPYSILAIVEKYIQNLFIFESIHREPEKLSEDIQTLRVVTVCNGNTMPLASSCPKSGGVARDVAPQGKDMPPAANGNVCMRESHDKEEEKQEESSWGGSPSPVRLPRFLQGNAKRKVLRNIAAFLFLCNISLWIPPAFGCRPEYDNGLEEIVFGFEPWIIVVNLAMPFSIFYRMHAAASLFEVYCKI
Procedure, shortened: as §1

Chain of CaV1.2 (Q01815 whole entry): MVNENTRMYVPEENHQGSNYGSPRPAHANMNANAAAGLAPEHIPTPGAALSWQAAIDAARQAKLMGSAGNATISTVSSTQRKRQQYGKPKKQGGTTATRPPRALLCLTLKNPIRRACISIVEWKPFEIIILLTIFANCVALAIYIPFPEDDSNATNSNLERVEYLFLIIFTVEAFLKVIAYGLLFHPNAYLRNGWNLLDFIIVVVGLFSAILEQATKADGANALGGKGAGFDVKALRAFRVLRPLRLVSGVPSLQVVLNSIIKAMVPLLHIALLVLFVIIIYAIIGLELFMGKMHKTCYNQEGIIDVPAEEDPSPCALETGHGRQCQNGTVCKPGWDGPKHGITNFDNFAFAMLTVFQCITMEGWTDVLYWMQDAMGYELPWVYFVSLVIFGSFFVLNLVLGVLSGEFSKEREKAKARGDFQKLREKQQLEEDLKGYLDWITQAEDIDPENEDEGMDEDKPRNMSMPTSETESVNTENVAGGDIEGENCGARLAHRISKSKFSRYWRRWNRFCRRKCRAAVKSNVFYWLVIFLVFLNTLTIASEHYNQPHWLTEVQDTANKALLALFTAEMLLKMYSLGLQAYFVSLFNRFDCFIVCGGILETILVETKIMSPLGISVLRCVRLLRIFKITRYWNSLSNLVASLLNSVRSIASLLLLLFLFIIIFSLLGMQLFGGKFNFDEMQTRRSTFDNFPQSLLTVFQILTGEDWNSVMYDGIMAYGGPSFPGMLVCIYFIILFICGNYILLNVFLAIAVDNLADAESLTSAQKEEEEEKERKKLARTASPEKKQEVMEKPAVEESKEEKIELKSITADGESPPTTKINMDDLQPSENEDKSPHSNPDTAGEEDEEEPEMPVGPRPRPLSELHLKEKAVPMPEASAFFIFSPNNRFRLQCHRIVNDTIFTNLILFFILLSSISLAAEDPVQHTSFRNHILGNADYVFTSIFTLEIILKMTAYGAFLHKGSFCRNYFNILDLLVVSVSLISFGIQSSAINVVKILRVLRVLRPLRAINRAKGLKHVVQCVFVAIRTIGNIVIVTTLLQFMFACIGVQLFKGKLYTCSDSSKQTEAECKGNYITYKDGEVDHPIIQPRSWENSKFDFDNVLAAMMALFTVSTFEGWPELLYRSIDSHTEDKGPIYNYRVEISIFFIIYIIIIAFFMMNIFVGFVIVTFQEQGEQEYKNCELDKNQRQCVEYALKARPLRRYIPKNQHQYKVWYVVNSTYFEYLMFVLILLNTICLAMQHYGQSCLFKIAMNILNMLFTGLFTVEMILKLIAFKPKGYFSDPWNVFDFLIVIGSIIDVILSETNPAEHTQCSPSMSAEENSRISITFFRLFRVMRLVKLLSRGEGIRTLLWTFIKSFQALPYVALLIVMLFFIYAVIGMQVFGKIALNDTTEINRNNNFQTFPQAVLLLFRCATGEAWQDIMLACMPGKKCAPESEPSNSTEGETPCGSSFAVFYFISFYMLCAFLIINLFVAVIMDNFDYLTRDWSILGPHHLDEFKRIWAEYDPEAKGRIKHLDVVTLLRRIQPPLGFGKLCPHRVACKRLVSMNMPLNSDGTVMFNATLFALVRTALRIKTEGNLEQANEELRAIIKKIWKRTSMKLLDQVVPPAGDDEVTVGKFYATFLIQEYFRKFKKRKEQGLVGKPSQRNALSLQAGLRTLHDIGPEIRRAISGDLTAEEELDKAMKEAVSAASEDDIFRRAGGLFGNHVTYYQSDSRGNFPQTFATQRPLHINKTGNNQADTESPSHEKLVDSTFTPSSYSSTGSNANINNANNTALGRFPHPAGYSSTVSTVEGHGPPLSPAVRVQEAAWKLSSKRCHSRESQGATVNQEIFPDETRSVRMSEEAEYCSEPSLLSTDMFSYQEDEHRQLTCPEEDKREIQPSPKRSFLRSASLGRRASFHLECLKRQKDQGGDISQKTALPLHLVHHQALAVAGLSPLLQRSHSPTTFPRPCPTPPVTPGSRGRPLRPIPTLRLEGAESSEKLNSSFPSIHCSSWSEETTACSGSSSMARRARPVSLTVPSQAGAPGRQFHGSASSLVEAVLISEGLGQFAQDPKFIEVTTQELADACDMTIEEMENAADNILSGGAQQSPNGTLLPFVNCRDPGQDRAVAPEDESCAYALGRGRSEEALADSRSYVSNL

effect on pH 5.5-evoked mOtop3 currents (mouse Otop3 (mOtop3))	effect on intracellular pH changes mediated by mOtop1, acidification [1]	effect on intracellular pH changes mediated by mOtop1, alkalinization [1]	effect on hOtop1 currents [2]	Compound	sensitivity of channel to compound (CaV1.2)	inhibition ratio (CaV1.2) [%]
did not affect	increases intracellular pH changes	no effect	potent potentiation effects	Cc1cc(NC(=O)c2ccc(Br)o2)ccc1NC(=O)c1ccco1 [B2FAMP, 5-Bromo-N-[4-(2-furoylamino)-3-methylphenyl]-2-furamide]	completely resistant	
did not affect	increases intracellular pH changes	no effect	potent potentiation effects	Cc1ccc(C(=O)Nc2ccc3ccccc3c2)o1 [MFaN, 5-methyl-N-2-naphthyl-2-furamide]	completely resistant	

Compound	effect on pH 5.5-evoked mOtop3 currents (mouse Otop3 (mOtop3))	effect on intracellular pH changes mediated by mOtop1, acidification [1]	effect on intracellular pH changes mediated by mOtop1, alkalinization [1]	effect on hOtop1 currents [2]	sensitivity of channel to compound (CaV1.2)	inhibition ratio (CaV1.2) [%]
CC(C)c1noc2ncc(C(=O)c3ccccc3O)cc12 [HIMOP, (2-hydroxyphenyl)-(3-propan-2-yl-5-isoxazolo[5,4-b]pyridinyl)methanone]	did not affect	increases intracellular pH changes	small but statistically significant increase in pHi; also recorded: increases intracellular pH changes; also recorded: slightly but significantly enhance	potent potentiation effects		15.6
